Screening results as filed in PubChem.
Most compounds without a hit are left out; they make up all but 1.5% or so of the library.
PKA-R1A act: activators of PKA-R1A complex; 340,000 tested, 0.083% active; activation, % at 11.4 µM; P00514+P68181; PKA-R1A dissociation, Cy5-IP20 fluorescence polarization; scaled: DMSO 0%, 113 µM cGMP 100%;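 active = percent activation above the mean of all tested compounds plus 3 SD, cut at about 19% in these data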;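 note: higher means more PKAc released from R1A so a rise in polarization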
SIRT5 block: inhibitors of human sirtuin-5 desuccinylase; AID 652115; Purified SirT5, succinyl-peptide AMC, trypsin-coupled fluorescence; Q9NXA8; 330,000 tested, 1.1% active; inhibition, % at 15 µM; in the data active = inhibition above about 15%
Target sequence (Q9NXA8 whole entry, looked up): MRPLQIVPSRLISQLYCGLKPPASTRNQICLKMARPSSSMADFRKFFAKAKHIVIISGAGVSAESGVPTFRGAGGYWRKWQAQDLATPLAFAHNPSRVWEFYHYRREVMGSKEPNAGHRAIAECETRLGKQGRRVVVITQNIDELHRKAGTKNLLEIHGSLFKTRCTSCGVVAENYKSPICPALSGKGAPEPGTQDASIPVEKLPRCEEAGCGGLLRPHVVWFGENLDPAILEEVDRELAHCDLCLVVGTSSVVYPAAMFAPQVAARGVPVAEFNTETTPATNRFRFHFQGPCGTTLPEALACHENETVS
CRFR2-BP antag: CRF-BP/CRF-R2 complex antagonism; HEK293 CRF-R2/CRF-BP, CRF-induced calcium fluorescence; inhibition, % at 11.8 µM; 350,000 tested, 0.59% active;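 active = inhibition of the ligand-induced calcium signal above about 50% at the single tested concentration, limit read from the data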
S100A4 inh HTS: inhibitors of human S100A4 binding to myosin IIA peptide | inhibition, % at 10.7 µM | P26447 | S100A4/TAMRA-MyoIIA peptide fluorescence polarization | 360,000 tested, 0.14% active;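 active = mean inhibition of at least 70% across replicates, with every replicate also reaching that level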
Target sequence (P26447 whole entry, looked up): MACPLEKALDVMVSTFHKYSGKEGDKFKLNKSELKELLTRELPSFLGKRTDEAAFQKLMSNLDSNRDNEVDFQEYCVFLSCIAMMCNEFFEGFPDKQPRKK
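assay system = human S100A4 monomer with TAMRA-labelled myosin IIA peptide | also added = labelled myosin peptide probe, 5 nM | incubation = 5 min between mix addition and reading | control set = DMSO and TFP controls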
PKA-R2B activ: activators of human PKA-R2B complex. 340,000 tested, 0.079% active. PKA-R2B holoenzyme dissociation, Cy5-IP20 fluorescence polarization; R2B truncated from residue 108, S112A mutant; 0% DMSO only, 100% 113 µM cGMP. activation, % at 11.4 µM. P22694+P31323;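 active = activation above a cutoff set at the mean over all compounds plus 3 SD, cut at about 18% in these data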;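 note: higher means more holoenzyme dissociation and a rise in polarization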
Starred values were filed as active, the others as inactive; . = no result given.

SMILES	PKA-R1A act	SIRT5 block	CRFR2-BP antag	S100A4 inh HTS	PKA-R2B activ
Cc1cccc(NC(=O)Cc2ccc(NC3=NC4CS(=O)(=O)CC4S3)cc2)c1 (stereo not drawn)	0	1	60*	4	-11
COc1ccc(CN(C)C[C@@H]2Oc3ccc(NC(=O)NC4CCCCC4)cc3CC(=O)N([C@H](C)CO)C[C@@H]2C)cc1	.	15*	.	2	.
O=C(CC(NC(=O)OCc1ccccc1)C(=O)OCc1ccccc1)OCc1ccccc1 (stereo not drawn)	1	.	88*	-2	-10
CCc1nc(NCCC(C)C)c(C#N)c2c1CCCC2	-17	.	59*	.	-4
C[C@H]1CN([C@@H](C)CO)C(=O)c2cc(C#Cc3ccccc3F)cnc2O[C@H]1CN(C)C(=O)C1CC1	.	-5	.	-21	.
CC(=O)Nc1ccc(OCC(O)CN2C(C)CCCC2C)cc1 (stereo not drawn)	1	.	18	.	-4
CN(C)/C=C1\Oc2ccc3ccccc3c2C1=O	14	112*	17	-9	3
NC(=O)CSc1nnnn1-c1ccc2c(c1)OCCO2	-4	.	81*	.	-11
NS(=O)(=O)c1ccc(Cl)c(C(=O)Nc2ccccc2[N+](=O)[O-])c1	-1	18*	13	-1	-4
CO[C@H]1CN(C)C(=O)c2ccc(NC(=O)NC(C)C)cc2OC[C@@H](C)N(Cc2ccccc2)C[C@H]1C	.	11	.	-12	.
C[C@@H]1CN([C@@H](C)CO)C(=O)Cc2cc(NC(=O)Nc3ccc4c(c3)OCO4)ccc2O[C@H]1CN(C)Cc1ccc(Cl)c(Cl)c1	.	3	.	12	.
O=C(CSc1nnc(COc2ccc(Br)cc2)o1)N1CCOCC1	-8	-4	-3	69	9
COCC(=O)N1CC(=O)N2[C@H](CO)[C@@H](c3ccc(-c4cccnc4)cc3)[C@H]2C1	.	-3	.	3	.
O=C(O)c1ccc(OCC(O)Cn2c3ccccc3c3ccccc32)cc1 (stereo not drawn)	0	24*	-11	0	2
NC(=O)C1CCN(C2=C(NS(=O)(=O)c3ccc(Br)cc3)C(=O)c3ccccc3C2=O)CC1	-1	-2	7	-3	-2
Cc1c(-c2ccc(Cl)cc2)[n+](=O)c2c(n1[O-])CCCC2	-14	3	-8	7	-2
O=C(Cc1ccncc1)NCC[C@@H]1CC[C@H](NC(=O)C2CCOCC2)[C@H](CO)O1	.	-3	.	7	.
C[C@@H]1CN([C@H](C)CO)C(=O)c2cc(C#CC3(O)CCCC3)cnc2O[C@@H]1CN(C)C	.	-1	.	-7	.
CC(C)NC(=O)N(C)C[C@H]1Oc2ncc(C#CC3(O)CCCC3)cc2C(=O)N([C@@H](C)CO)C[C@@H]1C	.	12	.	-3	.
O=[N+]([O-])c1ccc(O)c(/C=N\N=C2c3ccccc3-c3ccccc32)c1	-7	.	74*	.	5
C[C@@H]1CN([C@@H](C)CO)C(=O)Cc2cc(NS(=O)(=O)c3ccc(F)cc3)ccc2O[C@@H]1CN(C)C(=O)Nc1cccc2ccccc12	.	-1	.	20	.
CCOc1ccc(NC(=S)N2CCC(C(O)(c3ccccc3)c3ccccc3)CC2)cc1	-1	0	56*	-2	-7
CCN1CCN(C(=O)/C=C/c2ccc(F)cc2)CC1	.	18*	-3	-3	.
O=C(C[C@@H]1CC[C@H]2[C@@H](COC[C@@H](O)CN2Cc2cc(F)ccc2F)O1)NCc1ccccc1	.	0	.	4	.
COc1ccc(CNC(=O)CCNC(=O)c2ccc(C(C)(C)C)cc2)cc1OC	5	1	19	8	8
SMILES	PKA-R1A act	SIRT5 block	CRFR2-BP antag	S100A4 inh HTS	PKA-R2B activ
O=[N+]([O-])c1cc(/C=N\O)ccc1Oc1ccc(F)cc1	-2	2	79*	-4	-5
Cc1ccc(S(=O)(=O)Nc2ccccc2C(O)c2ccccc2)cc1 (stereo not drawn)	9	-3	0	-5	-10
CSc1cccc(NC(=O)C(C)C)c1	-6	0	51*	-7	2
CCOC(=O)N(C)C[C@@H]1OCc2ccccc2-c2ccccc2C(=O)N([C@@H](C)CO)C[C@H]1C	.	25*	.	34	.
COc1ccc(CC(=O)NCC2CCCN(Cc3ccc(OC(F)(F)F)cc3)C2)cc1 (stereo not drawn)	-2	21*	10	-7	9
CCOc1c(Br)cc(Br)cc1/C=C1\SC(N)=NC1=O	-4	15*	7	0	13
O=C(C[C@@H]1CC[C@H](NC(=O)CC2CC2)[C@H](CO)O1)NCc1ccccc1	.	-1	.	21	.
CC(C)CC#Cc1ccc([C@H]2[C@H](CO)N3CCCCN(C(=O)NC4CCCC4)C[C@@H]23)cc1	.	17*	.	4	.
CCOC(=O)C1C(C)=CC(=O)CC1c1ccco1 (stereo not drawn)	-1	.	67*	.	8
CCS(=O)(=O)N1CC(=O)N2[C@H](CO)[C@H](c3ccc(C4=CCCCC4)cc3)[C@@H]2C1	.	22*	.	.	.
Cc1ccc(S(=O)(=O)NCC[C@@H]2CC[C@@H](NC(=O)C3CCOCC3)[C@H](CO)O2)cc1	.	5	.	99*	.
O=C(O)c1ccccc1SC1CC(=O)N(c2ccc3c(c2)OCO3)C1=O (stereo not drawn)	8	-5	6	0	-12
C[C@@H]1CN([C@@H](C)CO)S(=O)(=O)c2ccc(C#Cc3ccccn3)cc2O[C@@H]1CN(C)Cc1cccc(F)c1	.	20*	.	-5	.
CC1CCCC(NC(=O)COC(=O)CCSc2ccccc2)C1C (stereo not drawn)	1	16*	8	1	-6
NS(=O)(=O)c1ccc(-c2ccc(/C=C3\C(=O)Nc4cc(Cl)ccc43)o2)cc1	2	-5	-5	2	10
COc1ccc2c3c([nH]c2c1)[C@H](CO)N(C(=O)CC1CC1)CC31CCN(C(=O)CC2CC2)CC1	.	-3	.	1	.
CC(C)NC(=O)N(C)C[C@H]1OCCCC[C@H](C)Oc2ccc(NC(=O)Nc3ccc(C(F)(F)F)cc3)cc2C(=O)N([C@H](C)CO)C[C@H]1C	.	3	.	6	.
Nc1nn(S(=O)(=O)c2ccccc2)cc1-c1ccc([N+](=O)[O-])cc1	-15	0	50*	-5	-8
CO[C@@H]1CN(C)C(=O)c2ccc(NC(=O)C3CC3)cc2OC[C@@H](C)N(CCc2ccccc2)C[C@H]1C	.	11	.	28	.
COc1ccccc1S(=O)(=O)N[C@@H]1CC[C@@H](CC(=O)N2CCOCC2)O[C@H]1CO	.	-2	.	1	.
C[C@@H]1CCCCO[C@@H](CN(C)S(=O)(=O)c2cccs2)[C@H](C)CN([C@H](C)CO)C(=O)c2cc(NC(=O)Nc3ccc(F)cc3)ccc2O1	.	17*	.	-17	.
Cc1ccc(S(=O)(=O)N[C@@H]2CC[C@@H](CC(=O)NCc3ccc(Cl)c(Cl)c3)O[C@H]2CO)cc1	.	0	.	3	.
O=C(NCCc1ccc(Cl)cc1)C1CCC(=O)N(C2CCCCCC2)C1 (stereo not drawn)	-2	25*	-4	-2	-4
c1ccc(-c2cncnc2)cc1	-2	25*	-2	0	6
